Published values of several laboratories.
Compare with care: the assays were run in different laboratories.
Target: Serine/threonine-protein kinase BRSK2 (BRSK2, Homo sapiens, UniProt Q8IWQ3)
Sequence (Q8IWQ3 1-736, as in one of the studies): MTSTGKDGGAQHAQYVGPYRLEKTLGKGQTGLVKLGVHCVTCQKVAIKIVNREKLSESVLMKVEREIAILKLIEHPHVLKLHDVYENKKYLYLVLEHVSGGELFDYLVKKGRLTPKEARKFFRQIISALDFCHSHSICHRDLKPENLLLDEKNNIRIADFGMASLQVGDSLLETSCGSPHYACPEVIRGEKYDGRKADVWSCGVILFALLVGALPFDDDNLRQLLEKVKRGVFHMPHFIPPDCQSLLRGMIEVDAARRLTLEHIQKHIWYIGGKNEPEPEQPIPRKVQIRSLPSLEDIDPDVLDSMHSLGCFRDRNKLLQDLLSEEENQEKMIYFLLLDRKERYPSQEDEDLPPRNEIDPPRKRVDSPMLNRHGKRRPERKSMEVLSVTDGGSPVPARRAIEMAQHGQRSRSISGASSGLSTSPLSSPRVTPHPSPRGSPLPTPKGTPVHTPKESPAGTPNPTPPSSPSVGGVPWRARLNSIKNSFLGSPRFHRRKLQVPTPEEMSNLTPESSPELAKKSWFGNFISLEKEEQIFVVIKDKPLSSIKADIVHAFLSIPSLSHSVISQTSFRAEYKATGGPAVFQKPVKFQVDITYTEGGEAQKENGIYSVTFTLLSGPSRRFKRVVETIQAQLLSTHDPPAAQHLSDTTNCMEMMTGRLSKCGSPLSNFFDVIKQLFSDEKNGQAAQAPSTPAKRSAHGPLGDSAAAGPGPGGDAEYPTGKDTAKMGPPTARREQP

Structure (SMILES) | assay | conditions | endpoint | result
CC(C)(O)[C@H]1CC[C@H](Nc2ccc3ncc(-c4cccc(C(F)(F)F)c4)n3n2)CC1 | enzyme activity, inhibitor | 1 µM | remaining activity | 94.4%
Nc1nc(Nc2ccc(S(N)(=O)=O)cc2)nn1C(=O)c1c(F)cccc1F | cell-free assay | 0.5 µM | remaining signal | 49%
CCN(CC)c1ccc(C2=NNC(=O)CC2C)cc1[N+](=O)[O-] (stereo not shown) | enzyme activity, inhibitor | 10 µM | remaining activity | 104%
Cc1sc(C(=O)NC2COC2)cc1-n1cc(NC(=O)Nc2c(F)cccc2Cl)cn1 | enzyme activity, inhibitor | 10 µM | remaining activity | 102%
COc1ccc(COc2ccc(Cc3cnc(N)nc3N)cc2OC)cc1 | cell-free assay | 0.5 µM | remaining signal | 96.8%
Nc1nc(Nc2ccccc2)sc1C(=O)c1c(F)cccc1F | enzyme activity, inhibitor | 10 µM | remaining activity | 55%
Cc1cc(-n2nc(Cc3cc(F)cc(C(F)(F)F)c3)nc2C)ccc1C(N)=O | cell-free assay, competition with immobilised ligand | 1 µM | remaining binding | 77%
Cc1ccc(Nc2nccc(N(C)c3ccc4c(C)n(C)nc4c3)n2)cc1S(N)(=O)=O | enzyme activity, inhibitor | 0.3 µM | inhibition | 1%
O=C(Nc1cnn(-c2csc(C(=O)NC3COC3)c2)c1)Nc1ccccc1Cl | enzyme activity, inhibitor | 5 µM | remaining activity | 102%
COc1cc(Nc2cnc(C#N)c(O[C@H](C)CN(C)C)n2)ncc1-c1cnn(C)c1 | enzyme activity, inhibitor, radiometric | 10 µM | remaining activity | 14%
CCN(CC)CCNC(=O)c1c(C)[nH]c(/C=C2\C(=O)Nc3ccc(F)cc32)c1C | enzyme activity, inhibitor | 10 µM | inhibition | 82%
Cc1cc(NC(=O)c2cccc(S(F)(F)(F)(F)F)c2)cc(-n2ccn3nc(-c4cccnc4)cc23)c1 | cell-free assay, competition with immobilised ligand | 1 µM | remaining binding | 100%
FC(F)(F)Oc1cccc(-c2cnc3ccc(-c4ccncc4)nn23)c1 | enzyme activity, inhibitor, radiometric | 1 µM | activity vs control | 81%
CC(C)(C)c1nc(-c2cccc(NS(=O)(=O)c3c(F)cccc3F)c2F)c(-c2ccnc(N)n2)s1 | enzyme activity, inhibitor, radiometric | 1 µM | remaining activity | 50%
CNc1cccc2cc(C(=O)Nc3ccc(C(=O)O)cc3)c(=O)[nH]c12 | enzyme activity, inhibitor | 10 µM | inhibition | 7.8%
Cn1nc(C(=O)NCc2ccc(C(=O)O)cc2)cc1-c1ccc2[nH]ccc2c1 | cell-free assay, competition with immobilised ligand | 0.1 µM | remaining binding | 100%
CN1CC(Oc2cnc(C#N)cc2-c2ccn3nc(NC(=O)C4CC4)cc3c2)C1 | enzyme activity, inhibitor | 1 µM | inhibition | 16%
CCCOc1ccc(OC)c(F)c1C(=O)c1ccc(C(=O)N[C@@H]2CNC[C@H]2NC(=O)c2ccc3[nH]ncc3c2)cc1 | enzyme activity, inhibitor | 10 µM | remaining activity | 33%
Cc1c(C(=O)O)cc(-c2ccc(C3CCNCC3)cc2)c2ccc(-c3ccc(C(F)(F)F)cc3)cc12 | binding, competition with immobilised ligand | 1 µM | remaining binding | 100%
Oc1ccc(-c2nc(-c3ccncc3)c(-c3ccc(F)cc3)[nH]2)cc1 | cell-free assay | 0.5 µM | remaining signal | 101%
CNCc1ccccc1-c1csc([C@@H](C)Nc2nc(C)nc3cc(OC)c(OC)cc23)c1 | cell-free assay, competition with immobilised ligand | 1 µM | remaining binding | 100%
COc1cc(Cl)c(C(=O)N[C@@H](CN[C@H]2CC[C@@H](N)CC2)Cc2ccc(C#N)cc2)cc1-c1ccc(CN[C@H](C)c2ccc(C)cc2)o1 | enzyme activity, inhibitor | 1 µM | remaining activity | 99%
CC(=O)c1c(NS(C)(=O)=O)c2cc(-c3ccc(Cl)cc3)c(-c3ccc(Cl)cc3Cl)nc2n(C)c1=O | cell-free assay, competition with immobilised ligand | 1 µM | remaining binding | 90%
O=C1Nc2ccc(Cl)cc2C1=Cc1cc(Cl)c(O)c(Cl)c1 | cell-free assay | 0.5 µM | remaining signal | 77.2%
CCc1ccccc1C(=O)Nc1n[nH]c2c(C)c(F)c(C3C(C#N)=C(C)N(C)C(C)=C3C#N)cc12 | cell-free assay, competition with immobilised ligand | 1 µM | remaining binding | 36%
Cn1c(=O)n(-c2ccc(C(C)(C)C#N)cc2)c2c3cc(-c4cnc5ccccc5c4)ccc3ncc21 | enzyme activity, inhibitor | 10 µM | remaining activity | 89%
CN([C@@H]1CCc2c(CC(=O)O)c3ccccc3n2C1)S(=O)(=O)c1ccc(F)cc1 | cell-free assay, competition with immobilised ligand | 1 µM | remaining binding | 100%
Nc1nc(NC2CCCCC2)sc1C(=O)c1ccccc1 | enzyme activity, inhibitor | 10 µM | remaining activity | 93%
